High-throughput results from PubChem BioAssay.
PKA-R2B activ – activators of human PKA-R2B complex. PKA-R2B holoenzyme dissociation, Cy5-IP20 fluorescence polarization; R2B truncated from residue 108, S112A mutant; 0% DMSO only, 100% 113 µM cGMP. actives 0.079% (n = 340,000). activation, % at 11.4 µM. P22694+P31323;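 active = activation above a cutoff set at the mean over all compounds plus 3 SD, cut at about 18% in these data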;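 also: higher means more holoenzyme dissociation and a rise in polarization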
PKA-R1A act – PKA-R1A complex activation | P00514+P68181 | PKA-R1A dissociation, Cy5-IP20 fluorescence polarization; scaled: DMSO 0%, 113 µM cGMP 100% | activation, % at 11.4 µM | actives 0.083% (n = 340,000) | AID 504707;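 active = percent activation above the mean of all tested compounds plus 3 SD, cut at about 19% in these data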;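 also: higher means more PKAc released from R1A so a rise in polarization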
SR-BI uptake up – enhances SR-BI lipid uptake from DiI-HDL; CHO ldlA[mSR-BI] cells, DiI-HDL uptake fluorescence, 3 h; 100 = double the neutral-control signal; activation, % at 12.5 µM; actives 0.096% (n = 320,000); AID 504775;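 active = mean replicate activation of at least 60% and every replicate at or above 60%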;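 also: 0% = median plate neutral-control signal and 100% = twice that signal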
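system = CHO ldlA[mSR-BI] cells, LDL receptor-null, SR-BI overexpressing | medium = Ham's F12 with 0.5% BSA, HEPES 25 mM, pH 7.4 | probe or stimulus = DiI-HDL 10 µg/mL | compound dosing = single-point compound dose | incubation = compound exposure 3 h, 37 °C | technique = DiI fluorescence, bottom read | read-out = cell-associated DiI fluorescence as measure of HDL uptake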
SR-BI DiI inh – mouse SR-BI HDL lipid transfer inhibition; ldlA[mSR-BI] CHO cells, DiI-HDL uptake fluorescence, 3 h; inhibition, % at 12.5 µM; actives 0.96% (n = 320,000); AID 488896;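 active = mean replicate inhibition of at least 70% and a set share of replicates each scoring 70 or more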;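 also: 0% = median of neutral control wells and 100% = median of positive control wells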
Target sequence (Q61009 whole entry, looked up): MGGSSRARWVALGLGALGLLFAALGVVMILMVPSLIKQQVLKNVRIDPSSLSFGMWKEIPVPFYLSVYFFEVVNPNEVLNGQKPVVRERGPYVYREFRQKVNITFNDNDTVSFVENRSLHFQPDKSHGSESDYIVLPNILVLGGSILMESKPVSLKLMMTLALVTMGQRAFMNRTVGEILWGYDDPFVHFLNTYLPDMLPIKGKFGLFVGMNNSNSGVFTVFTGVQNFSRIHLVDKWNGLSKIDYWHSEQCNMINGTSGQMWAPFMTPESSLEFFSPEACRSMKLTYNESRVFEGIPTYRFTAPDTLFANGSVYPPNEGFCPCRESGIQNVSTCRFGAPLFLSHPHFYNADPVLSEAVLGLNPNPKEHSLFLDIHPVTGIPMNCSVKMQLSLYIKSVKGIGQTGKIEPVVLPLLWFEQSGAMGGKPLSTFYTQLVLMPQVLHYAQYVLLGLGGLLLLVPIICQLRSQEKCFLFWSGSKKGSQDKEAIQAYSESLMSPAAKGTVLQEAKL
Vif imaging – HIV Vif inhibition; HEK293T cells, Vif self-association by quenched fluorescence, imaging, 24 h; inhibition, % at 7.49 µM; actives 0.35% (n = 340,000); AID 602346; in the data active = inhibition above about 50%, passing the limit was not always enough
Active calls of the source: *; / = not tested or not shown. Shown are actives, neighbours in structure and some others; about 1.4% of the full set was active somewhere.

SMILES	PKA-R2B activ	PKA-R1A act	SR-BI uptake up	SR-BI DiI inh	Vif imaging
Cc1cc(C)n(-c2ccc(NC(=O)C3CCCCN3Cc3cccc4c3OCO4)cc2)n1 (centres undefined)	-8.1	3.4	-89.4	89.3*	3.4
CCc1nc2ccc(C(=O)Nc3ccc4c(c3)OCC(=O)N4)cn2c1N(C)Cc1nccn1C	/	/	/	/	22.5
Cc1cc([N+](=O)[O-])ccc1NC(=O)Nc1ccccc1F	8.9	7.9	-93.8	93.8*	/
COc1ccc2nc(NC(=O)c3ccoc3C)sc2c1	-4.1	-4.0	-53.7	53.7	-2.1
Cc1[nH]c2ccccc2c1/C=N/NC(N)=S	-14.1	6.5	-86.2	86.2*	-15.4
O=C(NC(N1CCOCC1)C(Cl)(Cl)Cl)c1ccc(Br)cc1 (centres undefined)	-7.2	-3.9	-19.7	19.7	/
COc1ccc2nc(NC(=O)c3cc(C)oc3C)sc2c1	-4.3	2.5	-83.0	83.0*	-5.3
CC(C)n1c(=O)c2ccccc2n1Cc1cn(Cc2cccs2)nn1	/	/	/	/	-1.4
CCc1ccc(-c2cc(C)no2)cc1S(=O)(=O)N1CCOc2ccccc21	8.2	-5.9	-26.4	26.4	-3.3
O=C(NCc1cccc(C(F)(F)F)c1)c1[nH]c(C(F)(F)F)nc1-c1ccccc1	/	/	/	/	-6.2
O=C(c1cccs1)N1CCN(C(=O)c2cccs2)C1=S	-0.3	-6.3	22.2	-22.2	75.8*
COc1ccc(OCCNS(=O)(=O)c2ccccc2)cc1	0.6	-7.0	-5.5	5.5	52.2*
COc1cccc(NC(=O)N2CCN(c3cccc(C)c3C)CC2)c1	6.1	-5.3	-71.1	71.1*	-6.0
O=C(OCc1ccc(C(=O)c2ccccc2)cc1)c1cccc(-c2nnc(-c3ccccc3)o2)c1	2.6	-1.5	7.8	-7.8	/
O=[N+]([O-])c1ccccc1N/N=C/c1c[nH]c2ccccc12	2.2	2.6	-110.4	110.4*	/
CCOC(=O)c1c(NC(=O)COC(=O)CCOc2ccc(C)cc2)sc(C(=O)N(C)C)c1C	-5.1	-6.8	27.1	-27.1	-0.9
Cc1[nH]c2ccccc2c1/C=N/NC(=O)Nc1ccccc1	0.4	-6.8	-39.0	39.0	-8.7
Cc1cccc(CC(=O)N2CCC(n3nccc3NC(=O)C3CC3)CC2)c1	-0.7	-2.8	16.4	-16.4	-2.1
CCC1=NN(C(=O)c2ccc([N+](=O)[O-])cc2)C(O)(c2ccccc2)C1 (centres undefined)	10.5	-6.2	-82.4	82.4*	-6.8
O=C(/C=C/NNC(=O)c1ccc(Cl)cc1)c1ccccc1	2.0	2.4	-111.5	111.5*	14.1
Cc1ccccc1NC(=O)c1ccc(N/N=C/c2ccccc2O)c([N+](=O)[O-])c1	-5.7	1.2	0.1	-0.1	0.8
CCCCN(C)C(=O)c1sc(=O)n(Cc2ccccc2C#N)c1C	/	/	/	/	-1.6
O=C(Nc1nc(-c2ccccc2)nc2ccccc12)c1ccc(F)cc1	-1.7	-8.1	3.3	-3.3	16.3
COc1ccc(-c2sc(NC(=O)c3ccc(C)cc3)nc2-c2ccc([N+](=O)[O-])cc2)cc1	-2.2	5.8	-90.5	90.5*	0.1
CC1=CC(=C(C#N)c2nc3ccccc3s2)C=C(C)N1CC1CCCO1 (centres undefined)	-2.7	-2.5	-88.2	88.2*	4.7
SMILES	PKA-R2B activ	PKA-R1A act	SR-BI uptake up	SR-BI DiI inh	Vif imaging
O=C(N/N=C/c1ccc([N+](=O)[O-])cc1)c1ccccc1OCc1ccccc1	4.8	-4.3	2.5	-2.5	2.9
O=C(N/N=C/c1ccccn1)c1cc(-c2ccc(Cl)cc2)nc2ccccc12	-2.2	0.2	-106.8	106.8*	11.1
COCCCNc1nc2cc(OC)c(OC)cc2c2nc(-c3ccccc3)nn12	-7.9	-1.0	-86.2	86.2*	-15.5
CCOc1ccc(NC(=O)CN(C)C(=O)CCCOc2ccc(Br)cc2)cc1OCC	-8.6	-10.4	-82.8	82.8*	-2.9
Cc1nn(-c2ccccc2)c(Cl)c1/C=N/NC(=O)c1ccn[nH]1	0.7	-3.9	-7.3	7.3	-7.1
CCOC(=O)C1=C(C)N=C2SCCC(=O)N2[C@@H]1c1cccs1	1.2	-3.6	291.8*	-291.8	-17.7
O=C(OCc1ccccc1)c1ccccc1	3.6	-2.3	15.8	-15.8	11.1
CCCOc1ccc(-c2c(C(=O)N/N=C/c3ccc(OCC)cc3)nnn2-c2nonc2N)cc1	-6.5	-2.3	-62.2	62.2	6.6
CCn1c(CC(=O)Nc2ccc(F)cc2)nnc1SCC(=O)N1CCOCC1	-0.7	8.5	18.5	-18.5	2.1
